ChEMBL document CHEMBL3352487, “Synthesis, antibacterial activity, and biological evaluation of formyl hydroxyamino derivatives as novel potent peptide deformylase inhibitors against drug-resistant bacteria” (Eur J Med Chem, 2014)
Values after ≈ are worked out from the molar mass of the structure shown.

Experiments:
[1] = Protein binding in CD1 mouse plasma at 2 uM by equilibrium dialysis; type: ADME, cell-free; conditions: read-out: PPB (converted)
[2] = Fraction unbound in CD1 mouse plasma at 2 uM by equilibrium dialysis; type: ADME, cell-free
In short: (§1)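 Pooled CD-1 mouse plasma spiked to 2 µM final, equilibrium dialysis in triplicate against 100 mM PBS pH 7.4, 4 h at 37 °C with rotation; matrix-matched samples acetonitrile-precipitated, LC-MS/MS with internal standards. Unbound = free/total ×100; recovery = (free+total)/pre-dialysis ×100.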

[3] = Drug recovery in CD1 mouse plasma at 2 uM by equilibrium dialysis; type: ADME, cell-free; conditions: read-out: Drug recovery; in short: as §1
Escherichia coli [4] = assay: Antimicrobial activity against Escherichia coli isolate 2 after 24 hrs by broth microdilution method; type: functional; conditions: isolate 2, 24 h
In short: (§2)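 Broth microdilution following NCCLS M7-A4; ATCC strains and clinical isolates from a provincial hospital.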

Escherichia coli [5] = assay: Antimicrobial activity against Escherichia coli isolate 1 after 24 hrs by broth microdilution method; type: functional; conditions: isolate 1, 24 h; in short: as §2
Staphylococcus aureus [6] = assay: Antimicrobial activity against Staphylococcus aureus ATCC 33591 in septicemia mouse model assessed as mortality of host at 5 mg/kg administered intragastrically measured after 14 days relative to control; type: functional; conditions: ATCC 33591, po, 336 h, route intragastric
In short: (§3)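 Septicemia model: outbred mice inoculated i.p. with a 90–100% lethal dose (5 × 10^6 CFU/mL) in 0.5 mL brain heart infusion broth with 5% mucin. Drug in 20% DMSO given intragastrically after infection at 5, 10 or 20 mg/kg, 0.1 mL. Six mice per dose; cumulative mortality over 14 days; ED50 derived.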

Staphylococcus aureus [7] = assay: Antimicrobial activity against Staphylococcus aureus ATCC 33591 in septicemia mouse model assessed as mortality of host at 10 mg/kg administered intragastrically measured after 14 days relative to control; type: functional; conditions: ATCC 33591, po, 336 h, route intragastric; in short: as §3
Staphylococcus aureus [8] = assay: Antimicrobial activity against Staphylococcus aureus ATCC 33591 in septicemia mouse model assessed as mortality of host at 20 mg/kg administered intragastrically measured after 14 days relative to control; type: functional; conditions: ATCC 33591, po, 336 h, route intragastric; in short: as §3
[9] = test system: Staphylococcus epidermidis; assay: Antimicrobial activity against Staphylococcus epidermidis after 24 hrs by broth microdilution method; type: functional; in short: as §2
Staphylococcus aureus [10] = assay: Antimicrobial activity against Staphylococcus aureus ATCC 33591 in septicemia mouse model administered intragastrically measured after 14 days; type: functional; conditions: ATCC 33591, po, 336 h

Structure (SMILES) | fraction unbound at 2 µM [1] | fraction unbound at 2 µM [2] | recovery at 2 µM [3] | MIC (Escherichia coli [4]) | MIC (Escherichia coli [5]) | mortality at 5 mg/kg (Staphylococcus aureus [6]) | mortality at 10 mg/kg (Staphylococcus aureus [7]) | mortality at 20 mg/kg (Staphylococcus aureus [8]) | MIC [9] | ED50 (Staphylococcus aureus [10])
CC(=O)CC(c1ccccc1)c1c(O)c2ccccc2oc1=O (stereo not given) [WARFARIN] | 0.059 | 0.059 | 104% |  |  |  |  |  |  | 
CC(=O)NC[C@H]1CN(c2ccc(N3CCOCC3)c(F)c2)C(=O)O1 [LINEZOLID] |  |  |  | > 64 µg/mL | > 64 µg/mL | 83% | 66% | 16% | 0.5 µg/mL (≈ 1.48 µM) | 11.9 mg/kg
